The subject of test [1] is Staphylococcus aureus. The experiment in a line: Antimicrobial activity against oxacillin- and methicillin-resistant Staphylococcus aureus isolate Sa-OXA-R2 after 18 to 24 hrs by alamar blue assay. The class given is functional. An outline of the steps:
(§1)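 Broth microdilution per NCCLS standard, Mueller-Hinton broth, 8-point twofold dilutions; exponentially growing cells at 5 10^5 cells/ml with compound, 18–24 h at 37 C; 20% Alamar blue added, fluorescence read; MIC90 taken as lowest concentration preventing at least 90% growth.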
On the technique in general: The colour change of resazurin is a common sign of viable cells or microbes.

The next test concerns Bacillus subtilis. Put plainly: Antimicrobial activity against Bacillus subtilis ATCC 23857 after 18 to 24 hrs by alamar blue assay. The class given is functional. In outline: (§2)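 Broth microdilution per NCCLS in Mueller-Hinton broth, 8-point twofold dilutions, 384-well format. Exponential-phase cells at 5 × 10^5 cells/ml incubated with compound 18–24 h at 37 °C, then 20% Alamar blue added and fluorescence read. MIC90 taken as the lowest concentration preventing at least 90% bacterial growth.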

The subject of the next test is Escherichia coli. Put plainly: Antimicrobial activity against Escherichia coli ATCC […] after 18 to 24 hrs by alamar blue assay. The class given is functional. The settings on record: Escherichia coli; read-out: MIC. In outline:
as §2

The next test has as its system Pseudomonas aeruginosa. The experiment in a line: Antimicrobial activity against Pseudomonas aeruginosa ATCC 25619 after 18 to 24 hrs by alamar blue assay. It is filed as functional. The settings on record: Pseudomonas aeruginosa, ATCC 25619; read-out: MIC. An outline of the steps:
as §2

Another test deals with Acinetobacter baumannii. The experiment in a line: Antimicrobial activity against Acinetobacter baumannii ATCC 49139 after 18 to 24 hrs by alamar blue assay. It is filed as functional. To be noted: Acinetobacter baumannii, ATCC 49139; read-out: MIC. An outline of the steps:
as §2

For test [2], the system named is Stenotrophomonas maltophilia. Put plainly: Antimicrobial activity against Stenotrophomonas maltophilia ATCC 13637 after 18 to 24 hrs by alamar blue assay. It is filed as functional. The settings on record: Stenotrophomonas maltophilia, ATCC 13637; read-out: MIC. In outline: as §2
The test system of another test is Serratia marcescens. The experiment in a line: Antimicrobial activity against Serratia marcescens ATCC 14756 after 18 to 24 hrs by alamar blue assay. It is filed as functional. The settings on record: Serratia marcescens, ATCC 14756; read-out: MIC. In outline: as §2
In test [3] the test system is Mycolicibacterium smegmatis. Put plainly: Antimicrobial activity against Mycobacterium smegmatis BCRC 11565 after 18 to 24 hrs by alamar blue assay. The settings on record: Mycolicibacterium smegmatis, BCRC 11565; read-out: MIC. It is filed as functional. In outline:
as §2

Test [4] relates to Staphylococcus aureus. Put plainly: Antimicrobial activity against methicillin-resistant Staphylococcus aureus isolate NTUH4722 after 18 to 24 hrs by alamar blue assay. It is filed as functional. In outline:
as §1

For test [5], the system named is Staphylococcus aureus. Put plainly: Antimicrobial activity against methicillin-resistant Staphylococcus aureus ATCC 33592 after 18 to 24 hrs by alamar blue assay. It is filed as functional. The settings on record: Staphylococcus aureus, ATCC 33592; read-out: MIC. An outline of the steps:
as §1

The subject of test [6] is Staphylococcus aureus. The experiment in a line: Antimicrobial activity against Staphylococcus aureus ATCC 29213 after 18 to 24 hrs by alamar blue assay.

These results are taken from ChEMBL document CHEMBL1629439, “High-throughput identification of antibacterials against methicillin-resistant Staphylococcus aureus (MRSA) and the transglycosylase” (Bioorg Med Chem, 2010).

≈ marks a conversion by molar mass, not a printed value.

As to `CNC(=O)c1ccsc1NC(=O)c1ccc([N+](=O)[O-])o1`, the MIC in the test with Staphylococcus aureus [1] came to 0.5 µg/mL (≈ 1.69 µM); against Bacillus subtilis, 0.06 µg/mL (≈ 0.203 µM); in the test with Escherichia coli, 256 µg/mL (≈ 867 µM); with Pseudomonas aeruginosa, 128 µg/mL (≈ 433 µM); in the test on Acinetobacter baumannii it was 12 µg/mL (≈ 40.6 µM); in [2] it was 32 µg/mL (≈ 108 µM). The MIC was 32 µg/mL (≈ 108 µM) in the test with Serratia marcescens; 0.5 µg/mL (≈ 1.69 µM) in test [3]; 0.5 µg/mL (≈ 1.69 µM) in the test with Staphylococcus aureus [4]; 0.5 µg/mL (≈ 1.69 µM) with Staphylococcus aureus [5]; 2 µg/mL (≈ 6.77 µM) with Staphylococcus aureus [6].
Consider `O=c1c2ccccc2nc(/C=C/c2ccc([N+](=O)[O-])o2)n1CCCO`, for which the minimum inhibitory concentration (MIC) against Staphylococcus aureus [1] was 2 µg/mL (≈ 5.86 µM); against Bacillus subtilis it was less than 0.03 µg/mL; in the test with Escherichia coli it was 16 µg/mL (≈ 46.9 µM); in the test on Pseudomonas aeruginosa it was 2 µg/mL (≈ 5.86 µM); with Acinetobacter baumannii, greater than 256 µg/mL; in test [2], greater than 256 µg/mL. For the same compound, the minimal inhibitory concentration (MIC) in the test on Serratia marcescens was greater than 256 µg/mL; in test [3], 1 µg/mL (≈ 2.93 µM); in the test on Staphylococcus aureus [4], 2 µg/mL (≈ 5.86 µM); with Staphylococcus aureus [5] it was 2 µg/mL (≈ 5.86 µM); against Staphylococcus aureus [6] it was 2 µg/mL (≈ 5.86 µM).
As to `O=C(Nc1nnc(-c2ccc(Cl)cc2)o1)c1cccc(Cl)c1`, the MIC against Staphylococcus aureus [1] is 0.125 µg/mL (≈ 0.374 µM); in the test on Bacillus subtilis, 0.5 µg/mL (≈ 1.5 µM); with Escherichia coli it was greater than 256 µg/mL; in the test on Pseudomonas aeruginosa, greater than 256 µg/mL; in the test on Acinetobacter baumannii, greater than 256 µg/mL; in test [2], greater than 256 µg/mL. The MIC was greater than 256 µg/mL in the test with Serratia marcescens; 0.5 µg/mL (≈ 1.5 µM) in test [3]; 0.125 µg/mL (≈ 0.374 µM) against Staphylococcus aureus [4]; 0.25 µg/mL (≈ 0.748 µM) with Staphylococcus aureus [5]; 0.5 µg/mL (≈ 1.5 µM) with Staphylococcus aureus [6].
For `O=C(Nc1cc(Cl)c(Cl)c(Cl)c1)c1cc(Br)cc(Br)c1O`, the MIC in the test with Staphylococcus aureus [1] is no more than 0.03 µg/mL; against Bacillus subtilis, less than 0.03 µg/mL; with Escherichia coli it was 8 µg/mL (≈ 16.9 µM); in the test with Pseudomonas aeruginosa, 16 µg/mL (≈ 33.7 µM); in the test on Acinetobacter baumannii, 16 µg/mL (≈ 33.7 µM); in test [2] it was 16 µg/mL (≈ 33.7 µM). The MIC in the test on Serratia marcescens was 16 µg/mL (≈ 33.7 µM); in test [3], 0.5 µg/mL (≈ 1.05 µM); against Staphylococcus aureus [4], no more than 0.03 µg/mL; in the test on Staphylococcus aureus [5], 0.06 µg/mL (≈ 0.126 µM); in the test on Staphylococcus aureus [6] it was no more than 0.03 µg/mL.
Turning to `O=C(Nc1nnc(-c2cccc(Br)c2)o1)c1ccc(F)cc1`, the MIC is 1.5 µg/mL (≈ 4.14 µM) against Staphylococcus aureus [1]; 0.5 µg/mL (≈ 1.38 µM) against Bacillus subtilis; greater than 256 µg/mL in the test on Escherichia coli; greater than 256 µg/mL in the test on Pseudomonas aeruginosa; greater than 256 µg/mL in the test on Acinetobacter baumannii; greater than 256 µg/mL in [2]. The MIC in the test on Serratia marcescens was greater than 256 µg/mL; in test [3] it was 0.5 µg/mL (≈ 1.38 µM); in the test with Staphylococcus aureus [4], 1.5 µg/mL (≈ 4.14 µM); in the test with Staphylococcus aureus [5] it was 1.5 µg/mL (≈ 4.14 µM); in the test with Staphylococcus aureus [6], 3 µg/mL (≈ 8.28 µM).
Regarding `CCCc1cc(O)nc(N2NC(C)=CC2NC(=O)c2ccccc2Cl)n1` (centres undefined), the MIC with Staphylococcus aureus [1] was 2 µg/mL (≈ 5.35 µM); against Bacillus subtilis, 0.25 µg/mL (≈ 0.669 µM); in the test on Escherichia coli it was greater than 256 µg/mL; in the test on Pseudomonas aeruginosa, greater than 256 µg/mL; in the test on Acinetobacter baumannii, greater than 256 µg/mL; in test [2], greater than 256 µg/mL. For the same compound, the MIC in the test with Serratia marcescens was greater than 256 µg/mL; in test [3], 0.25 µg/mL (≈ 0.669 µM); in the test on Staphylococcus aureus [4] it was 1 µg/mL (≈ 2.67 µM); in the test with Staphylococcus aureus [5] it was 0.5 µg/mL (≈ 1.34 µM); against Staphylococcus aureus [6], 1 µg/mL (≈ 2.67 µM).
In the case of `COC(=O)c1c(NC(=O)c2ccc([N+](=O)[O-])o2)sc2c1CC(C)(C)NC2(C)C`, the minimal inhibitory concentration (MIC) in the test with Staphylococcus aureus [1] came to 2 µg/mL (≈ 4.91 µM); against Bacillus subtilis, 0.06 µg/mL (≈ 0.147 µM); in the test with Escherichia coli, 256 µg/mL (≈ 628 µM); in the test with Pseudomonas aeruginosa, 128 µg/mL (≈ 314 µM); in the test on Acinetobacter baumannii, 12 µg/mL (≈ 29.5 µM); in test [2], 32 µg/mL (≈ 78.5 µM). Besides, the minimum inhibitory concentration (MIC) stood at 32 µg/mL (≈ 78.5 µM) in the test on Serratia marcescens; 0.5 µg/mL (≈ 1.23 µM) in test [3]; 4 µg/mL (≈ 9.82 µM) in the test on Staphylococcus aureus [4]; 2 µg/mL (≈ 4.91 µM) in the test with Staphylococcus aureus [5]; 2 µg/mL (≈ 4.91 µM) against Staphylococcus aureus [6].
With `NC(=O)c1oc2ccccc2c1NC(=O)c1ccc([N+](=O)[O-])o1`, the MIC in the test on Staphylococcus aureus [1] amounted to 2 µg/mL (≈ 6.34 µM); in the test with Bacillus subtilis, 0.06 µg/mL (≈ 0.19 µM); in the test with Escherichia coli, 256 µg/mL (≈ 812 µM); in the test with Pseudomonas aeruginosa, 128 µg/mL (≈ 406 µM); with Acinetobacter baumannii, 12 µg/mL (≈ 38.1 µM); in test [2] it was 32 µg/mL (≈ 102 µM). The minimum inhibitory concentration (MIC) was determined as 32 µg/mL (≈ 102 µM) in the test with Serratia marcescens; 0.5 µg/mL (≈ 1.59 µM) in [3]; 0.5 µg/mL (≈ 1.59 µM) against Staphylococcus aureus [4]; 0.5 µg/mL (≈ 1.59 µM) with Staphylococcus aureus [5]; 2 µg/mL (≈ 6.34 µM) in the test on Staphylococcus aureus [6].
In the case of `CSc1nc2ccc(NC(=O)c3ccc([N+](=O)[O-])o3)cc2s1`, the minimum inhibitory concentration (MIC) against Staphylococcus aureus [1] came out at 1 µg/mL (≈ 2.98 µM); against Bacillus subtilis it was 0.06 µg/mL (≈ 0.179 µM); in the test on Escherichia coli, 256 µg/mL (≈ 763 µM); with Pseudomonas aeruginosa it was 128 µg/mL (≈ 382 µM); in the test on Acinetobacter baumannii, 12 µg/mL (≈ 35.8 µM); in [2], 32 µg/mL (≈ 95.4 µM). Besides, the MIC worked out at 32 µg/mL (≈ 95.4 µM) in the test on Serratia marcescens; 0.5 µg/mL (≈ 1.49 µM) in test [3]; 1 µg/mL (≈ 2.98 µM) in the test with Staphylococcus aureus [4]; 1 µg/mL (≈ 2.98 µM) with Staphylococcus aureus [5]; 1 µg/mL (≈ 2.98 µM) against Staphylococcus aureus [6].

One may read the MIC as the smallest concentration in the dilution series that meets the test's criterion for growth inhibition.
